# Compound activity deposited in PubChem BioAssay by several laboratories.
# This is a sample that favours compounds with a hit; in the whole collection about 1.7% have one here.
# IDE act: human IDE activators in live cells, primary screen, fluorescence polarization, HEK cells, FAbeta-B substrate | Insulin-degrading enzyme (Homo sapiens), P14735 | FAbeta-B cleavage; 0% vehicle, 100% cell-free pure enzyme wells | activation, % at 5.96 µM | 0.073% of 340,000 active | AID 493087, 2011;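 active = activation above the mean of all tested compounds plus 3 SD, set per screening campaign, cut at about 17% in these data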
# Target sequence (P14735 whole entry, looked up): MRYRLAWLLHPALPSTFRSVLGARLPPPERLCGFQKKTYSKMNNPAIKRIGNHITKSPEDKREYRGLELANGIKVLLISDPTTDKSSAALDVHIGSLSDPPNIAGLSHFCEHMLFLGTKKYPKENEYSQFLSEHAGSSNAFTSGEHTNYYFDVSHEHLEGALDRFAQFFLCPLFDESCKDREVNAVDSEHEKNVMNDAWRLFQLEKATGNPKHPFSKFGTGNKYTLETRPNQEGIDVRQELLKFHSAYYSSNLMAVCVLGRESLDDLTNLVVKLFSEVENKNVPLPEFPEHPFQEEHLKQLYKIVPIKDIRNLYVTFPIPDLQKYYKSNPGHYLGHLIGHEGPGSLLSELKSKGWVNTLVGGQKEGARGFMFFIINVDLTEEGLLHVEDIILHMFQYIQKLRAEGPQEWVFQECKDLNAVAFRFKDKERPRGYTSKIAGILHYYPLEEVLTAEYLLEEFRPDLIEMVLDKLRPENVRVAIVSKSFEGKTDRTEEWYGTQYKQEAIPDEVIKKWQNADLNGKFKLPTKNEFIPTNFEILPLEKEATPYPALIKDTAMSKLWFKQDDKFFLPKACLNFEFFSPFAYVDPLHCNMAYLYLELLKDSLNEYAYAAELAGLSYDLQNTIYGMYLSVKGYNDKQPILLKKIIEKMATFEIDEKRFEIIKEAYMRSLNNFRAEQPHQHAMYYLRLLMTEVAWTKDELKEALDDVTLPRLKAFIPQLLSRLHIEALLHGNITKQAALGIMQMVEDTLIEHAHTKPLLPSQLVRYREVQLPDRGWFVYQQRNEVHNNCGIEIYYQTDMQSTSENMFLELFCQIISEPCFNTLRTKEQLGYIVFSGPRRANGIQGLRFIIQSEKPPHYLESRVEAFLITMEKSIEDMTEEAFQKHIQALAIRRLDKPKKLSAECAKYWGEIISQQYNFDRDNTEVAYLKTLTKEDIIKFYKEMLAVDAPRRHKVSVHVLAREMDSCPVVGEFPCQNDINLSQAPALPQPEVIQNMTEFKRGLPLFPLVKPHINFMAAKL
# Rpn11 inh: Rpn11 (PSMD14) deubiquitinase inhibitors, primary screen, biochemical, fluorescence polarization, uHTS | AID 588493, 2011 | human 26S proteasome, Ub4-pepOG fluorescence polarization; 20S core pre-blocked with epoxomicin | calls only at 20 µM | 0.59% of 360,000 active;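 active = inhibition at 20 µM, scaled to each plate's controls, above about 33%, limit read from the data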
# CSN inh: inhibitors of CSN-mediated cullin deneddylation, primary screen, biochemical, fluorescence polarization, uHTS; COP9 signalosome complex subunit 5 (Homo sapiens), Q92905; Purified CSN, SCF-Nedd8-OG deneddylation; inhibition, % at 12.5 µM; 0.38% of 360,000 active; AID 651999, 2013;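 active = pattern-corrected inhibition above about 35%, with an unprinted fluorescence ratio check between 0.5 and 1.5, limit read from the data, passing the limit was not always enough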;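 also: 0% = enzyme with substrate and 100% = substrate without enzyme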
#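 assay system = purified human Csn5 enzyme expressed in HEK293T cells | amount = 0.24 nM enzyme | buffer or medium = Tris/NaCl/DTT buffer, pH 7.5 | reagent = 10 nM SCFSkp2-Nedd8OG | compound = one concentration, 12.5 µM, 0.25% DMSO | times = 90 min reaction at room temperature | signal = FP | read-out basis = % inhibition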
# IDE inh: human IDE inhibitors in live cells, primary screen, fluorescence polarization, HEK cells, FAbetaB substrate; Insulin-degrading enzyme (Homo sapiens), P14735; FAbetaB cleavage; inhibition, % at 5.59 µM; 0.41% of 320,000 active; AID 434962, 2010;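 active = percent inhibition above the average of all tested compounds plus 3 SD, set per screening campaign, cut at about 16% in these data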;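 also: IDE supplied by intact live HEK cells; FP after avidin binding of uncleaved biotin substrate so inhibition keeps polarization high; 0% = DMSO wells and 100% = 60 µM reference IDE inhibitor Ii1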
# HNF4A DNA FP: change in binding of human HNF4A to DNA, primary screen, biochemical, fluorescence polarization, FITC-DNA | Hepatocyte nuclear factor 4-alpha (Homo sapiens), P41235 | 1 h | activity change, % at 10 µM | 0.3% of 360,000 active | AID 1224865, 2016; in the data active = activity change above about 30%, passing the limit was not always enough
# TPT1 inh: Candida albicans TPT1 enzyme inhibitors, primary screen, biochemical, fluorescence polarization; 0.81% of 300,000 active; tRNA 2'-phosphotransferase TPT1 (Candida albicans SC5314); inhibition, % at 5 µM; recombinant caTPT1, FP RNA substrate dephosphorylation;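 active = inhibition above the mean of all tested compounds plus 3 SD, set per screening campaign, cut at about 24% in these data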;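 also: plate controls were DMSO alone for no effect and ferristatin control at 100 nM for full effect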
# TPT1 inh confirm: Candida albicans TPT1 inhibitors, confirmation, biochemical, fluorescence polarization, triplicate | AID 2149, 2009 | shares compounds with TPT1 inh | 74% of 2,400 active | recombinant caTPT1, RNase T1 coupled | inhibition, % at 5 µM;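 active = inhibition above the primary screen limit, the mean inhibition of all tested compounds plus 3 SD, cut at about 25% in these data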
# RNase T1 inh: RNase T1 inhibitors, counter-screen for TPT1 inhibitor project, biochemical, fluorescence polarization; inhibition, % at 5 µM; shares compounds with TPT1 inh; 83% of 2,400 active; AID 2153, 2009; RNase T1 cleavage, 1536-well;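 active = inhibition above the solvent-only control well mean plus 3 SD, limit set per screening run, cut at about 23% in these data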;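 also: plate controls were DMSO wells with enzyme for no effect and wells without RNase T1 for full effect; inhibitors block cleavage so intact labeled substrate keeps polarization high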
# IDE inh confirm: human IDE inhibitors in live cells, confirmation, fluorescence polarization, HEK cells, FAbetaB substrate; shares compounds with IDE inh; inhibition, % at 5.59 µM; 51% of 1,200 active; FAbetaB cleavage;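 active = mean inhibition across triplicate wells above the cutoff set by the earlier primary insulin-degrading enzyme screen, cut at about 16% in these data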;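 also: 0% = DMSO wells and 100% = 60 µM reference IDE inhibitor Ii1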
# HEK293 tox: cytotoxicity in HEK cells, cytotoxicity control for IDE inhibitor project, cell-based, luminescence | shares compounds with IDE inh | HEK293 cytotoxicity, ATP luminescence | inhibition, % at 5.59 µM | 28% of 1,200 active; in the data active = inhibition above about 22%;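 also: 0% = vehicle wells and 100% = reference cytotoxic drug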
# Rpn11 confirm: Rpn11 (PSMD14) deubiquitinase inhibitors, confirmation, biochemical, fluorescence polarization, single concentration. shares compounds with Rpn11 inh. purified human 26S proteasome, Ub4-pepOG fluorescence polarization; proteasome pretreated with epoxomicin. inhibition, % at 20 µM. 29% of 1,900 active
# MMP-2 inh: MMP-2 enzyme inhibition, confirmation, counter-screen for RPN11 inhibitor project, biochemical, fluorescence, single concentration; shares compounds with Rpn11 inh; recombinant MMP-2, FRET peptide cleavage fluorescence; inhibition, % at 20 µM; 4% of 1,900 active; AID 602330, 2012;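 also: human MMP-2 activated beforehand with APMA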
# Thrombin inh: bovine thrombin protease inhibition, confirmation, counter-screen for Rpn11 inhibitor project, biochemical, fluorescence polarization, single concentration | bovine thrombin cleavage of Ub4-pepOG | 13% of 1,900 active | inhibition, % at 20 µM | shares compounds with Rpn11 inh;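 active = mean inhibition at least 40% at 20 µM, or signal 3 deviations below plate average, so some actives read negative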;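 also: plate controls were thrombin with DMSO for no effect and buffer wells lacking thrombin for full effect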
# Numbers without * were called inactive; i = inactive; . = no result shown; + = active, no number. Rule as the data show it, unless noted: active = inhibition above about 40%; inactive = the rest.
SMILES,IDE act,Rpn11 inh,CSN inh,IDE inh,HNF4A DNA FP,TPT1 inh,TPT1 inh confirm,RNase T1 inh,Rpn11 confirm,MMP-2 inh,Thrombin inh,others
Cc1c(Cl)cccc1NS(=O)(=O)c1cn(C)c(=O)n(C)c1=O,1.2,i,-0.5,1.3,-0.4,-1.1,.,.,.,.,.,
O=C(CCc1nc2sc3c(c2c(=O)[nH]1)CCCC3)NCCc1ccc(Cl)cc1,.,i,10.0,.,13.0,.,.,.,.,.,.,
Cc1c(C)n(CCc2ccccc2)c2ncnc(NCCO)c12,2.7,i,-2.1,-0.1,0.7,-2.3,.,.,.,.,.,
C/C(=N\Nc1nc(-c2cc(C)ccc2C)cs1)c1cc2c(ccc3ccccc32)oc1=O,3.1,+,-13.1,1.7,12.3,28.1*,33.2*,44.6*,14.4,-11.8,-8.5,
C/C(=N\Nc1ccc([N+](=O)[O-])cc1)c1cc2ccccc2o1,-19.9,+,25.1,18.2*,55.9*,111.0*,110.8*,112.7*,59.9*,-47.2,34.8,IDE inh confirm=8.4;HEK293 tox=9.8
CCOc1ccc(NC(=O)CN(C)C(=O)CSCc2c(C)noc2C)cc1OCC,1.1,i,-8.5,4.0,-2.4,1.0,.,.,.,.,.,
Cc1sc2nc(CN3CCOCC3)nc(NS(=O)(=O)c3ccccc3)c2c1C,-1.6,i,5.0,-1.9,-3.2,5.6,.,.,.,.,.,
COc1ccc(NC2=Nc3cccc4cccc2c34)cc1,-2.0,+,18.9,-3.0,14.9,26.2*,37.2*,48.5*,23.6,-27.4,10.5,
NC(=O)CC(NC(=O)Cc1cccc2ccccc12)c1ccc(NC2CCN(Cc3ccccc3)CC2)c([N+](=O)[O-])c1 (configuration not stated),1.8,+,19.4,-1.5,7.7,25.7*,28.9*,40.5*,23.7,-37.6,10.9,
CC(SCc1nc2sc3c(c2c(=O)[nH]1)CCCC3)C(=O)Nc1ccccn1 (configuration not stated),0.2,+,5.0,2.6,24.2,32.5*,38.8*,50.3*,39.3,-4.1,29.4,
Cn1nc(C2CC2)cc1NC(=O)CC(CC(=O)O)c1ccccc1 (configuration not stated),.,i,0.8,2.4,-0.2,-1.8,.,.,.,.,.,
O=C1/C(=C/c2cccnc2)SC(=S)N1Cc1ccco1,2.6,i,6.0,.,6.9,.,.,.,.,.,.,
CC(C)NC(=O)CN(Cc1ccccc1)S(=O)(=O)c1ccccc1,1.6,i,3.1,-1.7,-2.7,1.4,.,.,.,.,.,
O=C1OC(c2cccs2)=N/C1=C\c1ccc(-c2cccc(Cl)c2)o1,7.3,+,17.1,-1.1,11.7,40.2*,166.5*,171.0*,4.8,-5.1,9.5,
CCOc1ccc(C(=O)Nc2c3c(nn2-c2ccc(C)cc2)CS(=O)C3)cc1OCC (configuration not stated),3.1,i,3.4,-2.0,3.6,3.8,.,.,.,.,.,
COc1cc2ccccc2cc1C(=O)Nc1sc2c(c1C(N)=O)CCN(C(C)C)C2,-1.5,+,33.2,10.1,38.0,82.0*,53.6*,61.7*,69.2*,-53.1,45.5*,
Cc1cccc2sc(NNC(=O)c3cc(=O)c4ccccc4o3)nc12,6.4,i,9.7,1.1,4.7,13.2,.,.,.,.,.,
COc1ccc2nc(C)cc(SCC(=O)N/N=C/c3ccccc3)c2c1,-2.7,i,9.4,1.0,-0.8,-2.8,.,.,.,.,.,
Nn1c(SCC(=O)NC2CCCCCC2)nnc1C(F)(F)F,5.2,i,0.0,-2.9,-2.2,.,.,.,.,.,.,
COc1ccc(CCNC2CC(=O)N(CCc3ccccc3)C2=O)cc1 (configuration not stated),1.8,i,-0.5,1.5,-4.3,-1.3,.,.,.,.,.,
CNc1ncnc2sc(-c3ccccc3)cc12,0.9,i,-4.8,8.2,2.0,0.3,.,.,.,.,.,
O=C1C=CC(=O)N1CCNc1ncc(C(F)(F)F)cc1Cl,-46.0,i,1.0,.,2.9,.,.,.,.,.,.,
CCOc1ccc(N2C(=O)S/C(=C\c3ccc(O)c(OCC)c3)C2=O)cc1,-3.7,+,2.5,3.0,14.6,46.2*,58.0*,59.5*,8.8,26.2,-1.5,
CCCCn1c(O)c(/C=C2\C=Nc3ccccc32)c(=O)[nH]c1=O,0.7,+,8.9,0.0,4.8,30.3*,33.5*,42.9*,50.8*,-28.8,11.3,
COc1cc([N+](=O)[O-])cc(/C=N/NC(=O)c2cncc(Br)c2)c1O,3.0,+,11.7,-2.3,10.3,42.4*,43.4*,59.4*,48.6*,15.8,29.4,
COc1cc(/C=C2\NC(=S)N(C)C2=O)ccc1O,-21.7,+,33.5,12.2,19.7,27.2*,30.2*,35.3*,54.4*,49.1*,42.5*,
